Common to all, as to type: functional
For assay [1], the system named is Rattus norvegicus. In words: Antipyretic activity against brewer's yeast-induced hyperthermia in Wistar rat assessed as change in rectal temperature at 5 mg/kg, po after 90 mins. The gist of the method:
(§1)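 Wistar rats of both sexes, 200–250 g, received brewer's yeast in normal saline sc. Rectal temperature was taken with a digital thermometer (precision 0.1 °C). At 18 h, rats whose temperature had risen 0.3–0.5 °C were selected. Test compounds (30 or 60 mg/kg) or indomethacin (5 mg/kg) were given orally in 1% CMC; controls received vehicle only. Temperature was measured at 30, 60, 90, 120 and 150 min, mean ± SEM.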

In assay [2] the test system is Rattus norvegicus. In words: Antipyretic activity against brewer's yeast-induced hyperthermia in Wistar rat assessed as change in rectal temperature at 5 mg/kg, po after 60 mins. The gist of the method:
as §1

The test system of assay [3] is Rattus norvegicus. Put plainly: Antipyretic activity against brewer's yeast-induced hyperthermia in Wistar rat assessed as change in rectal temperature at 5 mg/kg, po after 150 mins. The gist of the method:
as §1

The test system of assay [4] is Rattus norvegicus. Put plainly: Antipyretic activity against brewer's yeast-induced hyperthermia in Wistar rat assessed as change in rectal temperature at 5 mg/kg, po after 30 mins. The gist of the method:
as §1

Assay [5] has as its system Rattus norvegicus. In words: Antipyretic activity against brewer's yeast-induced hyperthermia in Wistar rat assessed as change in rectal temperature at 5 mg/kg, po after 120 mins. The gist of the method: as §1
The test system of assay [6] is Staphylococcus aureus. Put plainly: Antimicrobial activity against Staphylococcus aureus after 24 hrs by twofold serial dilution method. The gist of the method:
(§2)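 Twofold serial broth dilution in nutrient broth at pH 7.4 ± 0.2. Compound stocks were 1 mg/mL in DMSO, diluted 1:5 into seeded broth, then six serial dilutions. Inocula came from 24 h nutrient-agar cultures, final 10⁵ cfu/mL. Incubation was 37 ± 1 °C for 24 h, with growth and solvent controls. MIC was read visually; ciprofloxacin was the standard.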

Assay [7] deals with Escherichia coli. Put plainly: Antimicrobial activity against Escherichia coli after 24 hrs by twofold serial dilution method. The gist of the method:
as §2

The subject of assay [8] is Candida albicans. In words: Antimicrobial activity against Candida albicans after 72 to 96 hrs by twofold serial dilution method. The gist of the method: (§3)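 Twofold serial broth dilution in Sabouraud dextrose broth at pH 5.6. Spores came from 1–7-day Sabouraud agar slants, final inoculum 1.1–1.5 × 10² cfu/mL. Compound stocks were 1 mg/mL in DMSO, diluted 1:5 into seeded broth, then six serial dilutions. Incubation was 28 ± 1 °C for 72–96 h, with growth and solvent controls. MIC was read visually; amphotericin B was the standard.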

Assay [9] deals with Rattus norvegicus. Put plainly: Antipyretic activity against brewer's yeast-induced hyperthermia in Wistar rat assessed as change in rectal temperature at 60 mg/kg, po after 30 mins. The gist of the method:
as §1

The test system of assay [10] is Rattus norvegicus. Put plainly: Antipyretic activity against brewer's yeast-induced hyperthermia in Wistar rat assessed as change in rectal temperature at 30 mg/kg, po after 120 mins. The gist of the method: as §1
Assay [11] has as its system Salmonella enterica subsp. enterica serovar Typhi str. CT18. In words: Antimicrobial activity against Salmonella typhi after 24 hrs by twofold serial dilution method. The gist of the method: as §2
Assay [12] deals with Mus musculus. Put plainly: Analgesic activity in albino mouse assessed as inhibition of acetic acid-induced writhing response at 90 mg/kg, po administered 1 hr prior to acetic acid challenge relative to control. The gist of the method: (§4)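 Albino mice of both sexes, 20–25 g, n = 6 per group. Doses of 30, 60 or 90 mg/kg were given orally as suspensions in 1% sodium CMC. 1 h later, 1% acetic acid in normal saline (10 mL/kg) was injected ip. Complete extension of either hind limb counted as a writhe. Counting started 5 min after injection and ran 30 min. Results are % inhibition = [1 − T/C] × 100 versus vehicle controls, mean ± SEM.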

The test system of assay [13] is Rattus norvegicus. Put plainly: Antipyretic activity against brewer's yeast-induced hyperthermia in Wistar rat assessed as change in rectal temperature at 60 mg/kg, po after 120 mins. The gist of the method: as §1
The test system of assay [14] is Mus musculus. In words: Analgesic activity in albino mouse assessed as inhibition of acetic acid-induced writhing response at 30 mg/kg, po administered 1 hr prior to acetic acid challenge relative to control. The gist of the method: as §4
For assay [15], the system named is Rattus norvegicus. In words: Antipyretic activity against brewer's yeast-induced hyperthermia in Wistar rat assessed as change in rectal temperature at 30 mg/kg, po after 60 mins. The gist of the method: as §1
Assay [16] deals with Rattus norvegicus. Put plainly: Antipyretic activity against brewer's yeast-induced hyperthermia in Wistar rat assessed as change in rectal temperature at 30 mg/kg, po after 90 mins. The gist of the method: as §1
In assay [17] the test system is Klebsiella pneumoniae. Put plainly: Antimicrobial activity against Klebsiella pneumoniae after 24 hrs by twofold serial dilution method. The gist of the method:
as §2

Assay [18] relates to Aspergillus niger. Put plainly: Antimicrobial activity against Aspergillus niger after 72 to 96 hrs by twofold serial dilution method. The gist of the method: as §3
Assay [19] deals with Rattus norvegicus. Put plainly: Antipyretic activity against brewer's yeast-induced hyperthermia in Wistar rat assessed as change in rectal temperature at 60 mg/kg, po after 60 mins. The gist of the method: as §1
Assay [20] concerns Aspergillus flavus. Put plainly: Antimicrobial activity against Aspergillus flavus after 72 to 96 hrs by twofold serial dilution method. The gist of the method: as §3
For assay [21], the system named is Rattus norvegicus. Put plainly: Antipyretic activity against brewer's yeast-induced hyperthermia in Wistar rat assessed as change in rectal temperature at 60 mg/kg, po after 150 mins. The gist of the method: as §1
For assay [22], the system named is Pseudomonas aeruginosa. Put plainly: Antimicrobial activity against Pseudomonas aeruginosa after 24 hrs by twofold serial dilution method. The gist of the method:
as §2

Assay [23] deals with Rattus norvegicus. Put plainly: Antipyretic activity against brewer's yeast-induced hyperthermia in Wistar rat assessed as change in rectal temperature at 30 mg/kg, po after 30 mins. The gist of the method:
as §1

The test system of assay [24] is Rhizopus. Put plainly: Antimicrobial activity against Rhizopus sp. after 72 to 96 hrs by twofold serial dilution method. The gist of the method:
as §3

The subject of assay [25] is Rattus norvegicus. In words: Antipyretic activity against brewer's yeast-induced hyperthermia in Wistar rat assessed as change in rectal temperature at 60 mg/kg, po after 90 mins. The gist of the method: as §1
Assay [26] relates to Rattus norvegicus. Put plainly: Antipyretic activity against brewer's yeast-induced hyperthermia in Wistar rat assessed as change in rectal temperature at 30 mg/kg, po after 150 mins. The gist of the method:
as §1

Assay [27] deals with Mus musculus. Put plainly: Analgesic activity in albino mouse assessed as inhibition of acetic acid-induced writhing response at 60 mg/kg, po administered 1 hr prior to acetic acid challenge relative to control. The gist of the method: as §4

Molecules are shown by their SMILES. ≈ marks a conversion by molar mass, not a printed value.

For `COc1ccc2c(c1)c(CC(=O)O)c(C)n2C(=O)c1ccc(Cl)cc1` [INDOMETHACIN], the Activity in [1] was 37.8 °C; in assay [2], 37.9 °C; in assay [3] it was 37.5 °C; in [4], 38.1 °C; in assay [5], 37.7 °C.

Turning to `CC(C)C1C(=O)CC(c2ccccc2)N(C(=O)CN2CCN(C)CC2)C1c1ccccc1` (stereo unspecified), the MIC amounted to 200 µg/mL (≈ 461 µM) in assay [6]; 100 µg/mL (≈ 231 µM) in assay [7]; 200 µg/mL (≈ 461 µM) in assay [8]; 50 µg/mL (≈ 115 µM) in assay [11]; 200 µg/mL (≈ 461 µM) in assay [17]; 100 µg/mL (≈ 231 µM) in [18]. Further, the minimal inhibitory concentration (MIC) in assay [20] came to 100 µg/mL (≈ 231 µM); in [22] it was 100 µg/mL (≈ 231 µM); in assay [24], 50 µg/mL (≈ 115 µM). The Activity stood at 38.05 °C in [9]; 38.96 °C in [10]; 38.9 °C in [13]; 38.1 °C in assay [15]; 38.01 °C in assay [16]; 38.01 °C in [19]. Moreover, the Activity is 38.75 °C in assay [21], 38.15 °C in assay [23], 38.95 °C in assay [25] and 38.9 °C in assay [26]. For the same compound, the inhibition in vivo at 90 mg/kg in assay [12] is 2.2%. The inhibition in vivo at 30 mg/kg in [14] worked out at 5.6%. Besides, the inhibition in vivo at 60 mg/kg in assay [27] was found to be 18.1%.

On to `CC1C(=O)C(C)C(c2ccc(Cl)cc2)N(C(=O)CN2CCN(C)CC2)C1c1ccc(Cl)cc1` (stereo unspecified), for which the minimal inhibitory concentration (MIC) worked out at 6.25 µg/mL (≈ 12.8 µM) in assay [6]; 12.5 µg/mL (≈ 25.6 µM) in assay [7]; 12.5 µg/mL (≈ 25.6 µM) in [8]; 50 µg/mL (≈ 102 µM) in assay [11]; 6.25 µg/mL (≈ 12.8 µM) in [17]; 25 µg/mL (≈ 51.2 µM) in assay [18]. The figures for the minimal inhibitory concentration (MIC) in [20], in [22] and in assay [24] were 25 µg/mL (≈ 51.2 µM), 12.5 µg/mL (≈ 25.6 µM) and 6.25 µg/mL (≈ 12.8 µM), respectively. The Activity is 37.92 °C in [9]; 37.6 °C in assay [10]; 37.55 °C in [13]; 37.9 °C in [15]; 37.8 °C in assay [16]; 37.85 °C in [19]. Also, the Activity in [21] came to 37.3 °C; in assay [23], 37.95 °C; in assay [25], 37.75 °C; in assay [26] it was 37.4 °C. Further, in [12], the inhibition in vivo at 90 mg/kg was determined as 38.9%. Further, the inhibition in vivo at 30 mg/kg in assay [14] is 22.5%. Further, the inhibition in vivo at 60 mg/kg in assay [27] stood at 36.5%.

Turning to `Cc1ccc(C2C(C)C(=O)C(C)C(c3ccc(C)cc3)N2C(=O)CN2CCN(C)CC2)cc1` (stereo unspecified), the MIC is 50 µg/mL (≈ 112 µM) in assay [6]; 100 µg/mL (≈ 223 µM) in [7]; 50 µg/mL (≈ 112 µM) in assay [8]; 25 µg/mL (≈ 55.9 µM) in [11]; 12.5 µg/mL (≈ 27.9 µM) in assay [17]; 12.5 µg/mL (≈ 27.9 µM) in [18]. The MIC is 12.5 µg/mL (≈ 27.9 µM) in [20], 25 µg/mL (≈ 55.9 µM) in assay [22] and 25 µg/mL (≈ 55.9 µM) in assay [24]. Moreover, the Activity in assay [9] was 38.01 °C; in assay [10] it was 37.9 °C; in [13] it was 37.8 °C; in assay [15] it was 38.02 °C; in assay [16] it was 37.95 °C; in assay [19], 38.95 °C. Moreover, the Activity in assay [21] is 37.6 °C; in [23] it was 38.11 °C; in assay [25], 37.9 °C; in assay [26], 37.7 °C. In assay [12], the inhibition in vivo at 90 mg/kg came out at 33.1%. Further, the inhibition in vivo at 30 mg/kg in assay [14] turned out to be 42.6%. Moreover, in assay [27], the inhibition in vivo at 60 mg/kg was 54.6%.

The values are drawn from ChEMBL document CHEMBL1153856, “Synthesis and spectral characterization of a new class of N-(N-methylpiperazinoacetyl)-2,6-diarylpiperidin-4-ones: antimicrobial, analgesic and antipyretic studies” (2009).
